PubChem BioAssay AID449755 (Broad Institute, 2010)
Records with an inconclusive call do not appear. Activity calls are given as the source filed them.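 Rule for the calls: active = compounds raising caspase signal whose fitted AC50 is at most ten times the top tested dose; inconclusive = flat fit with 30 to 70% activity, or failed fit; inactive = the rest.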

System: HMC 1-8 low-A1 cells, caspase-3/7 luminescence, 3 h
Experiment: caspase induction, A1-low human cancer line – cell-based, HMC 1-8 low A1, caspase luminescence, counter-screen for A1 inhibitor project, dose response (AID 449755)
Method in brief: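 Material: Low-A1 HMC 1-8 human cancer cell line | Amount: 2500 cells per well, seeded the day before compound | Medium: RPMI-1640, 10% FBS | Compound dosing: Pin-transferred compound | Incubation: Compound 3 h at 37 °C, detection 1 h RT | Signal: Caspase-3/7 DEVD luminescence | Read-out basis: Caspase-3/7 activation, marking off-target non-A1 activity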

Structure (SMILES)	AC50
CC(C)Cn1c(O)c(/C=C2\C=NN=C2c2ccccc2)sc1=S	> 35 µM (inactive)
COc1ccccc1-c1cn[nH]c1-c1ccc(OCc2ccccc2)cc1O	> 35 µM (inactive)
O=C1C2C3C=CC(CO)(O3)C2C(=O)N1c1ccc(-c2ccccc2)cc1 (stereo not given)	> 35 µM (inactive)
CC(=O)OC(C)(C)/C=C/C(=O)C(C)(O)C1[C@H](O)C[C@@]2(C)C3CC=C4C(CC[C@@H](O)C4(C)C)[C@]3(CO)C(=O)C[C@]12C (stereo not given in full)	> 35 µM (inactive)
CCOC(=O)C1=C(c2ccccc2)O/C(=C(/C#N)C(F)(F)F)S1	> 35 µM (inactive)
Cc1ccc(C)c(S(=O)(=O)NCC(=O)Nc2sc3c(c2C(N)=O)CCC(C)C3)c1 (stereo not given)	> 35 µM (inactive)
COc1cc(NC(=O)c2ccc(Cl)cc2Cl)ccc1-c1cc2ccccc2oc1=O	> 35 µM (inactive)
CC(C)(C)c1ccc(C(=O)Nc2ccc(O)c3c(=O)cc(-c4cccc(Cl)c4)oc23)cc1	> 35 µM (inactive)
Cc1ccc(NC(=S)NC(NC(=O)Cc2cccc3ccccc23)C(Cl)(Cl)Cl)cc1 (stereo not given)	27 µM
COc1ccc2c(c1)[nH]c1c(=O)n(/N=C/C3C(C)C=C(C)CC3C)c(=O)[nH]c12 (stereo not given)	> 35 µM (inactive)
COc1ccc(OC[C@@H](O)CNC(=O)c2cccc3c2C(=O)c2ccc(-c4ccc(F)cc4OCc4ccccc4)cc2S3(=O)=O)cc1	> 35 µM (inactive)
COc1cc(-c2cc(-c3ccccc3)nc(SCC(=O)Nc3nccs3)c2C#N)cc(OC)c1OC	> 35 µM (inactive)
COc1ccc(C[C@H]2NC[C@H](O)[C@H]2OC(C)=O)cc1	1.09 µM
O=C(NC1CCCCC1)c1cccc2c1C(=O)c1ccc(-c3ccc(OC(F)(F)F)cc3)cc1S2(=O)=O	> 35 µM (inactive)
COc1ccc(Cn2c(SCc3ccc(C)cc3)nc3cc(OC)c(OC)cc3c2=N)cc1Cl	27.1 µM
CN1C2CCC1/C(=C/c1ccccn1)C(=O)/C2=C\c1ccccn1	> 35 µM (inactive)
CC(C)c1cccc(-c2ccc3c(c2)S(=O)(=O)c2cccc(C(=O)NC4CCCC4)c2C3=O)c1	> 35 µM (inactive)
CCCc1ccc(OCc2ccc(C(=O)N/N=C/c3cccc([N+](=O)[O-])c3)o2)c(OC)c1	7.31 µM
Cc1nn(-c2ccccc2)c(Cl)c1CN(C(=O)CCl)c1ccc(Cl)cc1	> 35 µM (inactive)
CC1=NNC(=O)/C1=C\c1cn(-c2ccccc2)nc1-c1cccs1	> 35 µM (inactive)
COc1ccc(NC(=O)c2cccc3c2C(=O)c2ccc(-c4ccc(F)cc4OCc4ccccc4)cc2S3(=O)=O)cc1	> 35 µM (inactive)
CC(C)N=c1scc(-c2ccco2)n1/N=C/c1ccc(O)c(O)c1	> 35 µM (inactive)

Structure (SMILES)	AC50
Cc1cc(C(=O)CCl)c(C)n1CCc1ccc(Cl)cc1	> 35 µM (inactive)
COCc1cc(C)nc(SCC(=O)Nc2nc(C)cs2)c1C#N	> 35 µM (inactive)
Cc1ccc(C=C2C(Cl)=C(Cl)C(Cl)=C2Cl)cc1	12.9 µM
CCOC(=O)COc1ccccc1/C=C\[N+](=O)[O-]	> 35 µM (inactive)
c1ccc(-c2sc3ccccc3c2-c2ccc(OCCN3CCCC3)cc2)cc1	> 35 µM (inactive)
CCOC(=O)c1c(C)oc2c1c(CN1CCN(C(=O)OCC)CC1)c(O)c1ccccc12	26.3 µM
Cc1cc(C)n(-c2nc(Nc3ccccc3C)nc(-n3nc(C)cc3C)n2)n1	> 35 µM (inactive)
Cc1ccc(Sc2c([N+](=O)[O-])c(=O)n(C)c3ccccc23)cc1	> 35 µM (inactive)
COc1cc(/C=C(/C#N)C(=O)Nc2ccc(Cl)cc2)ccc1Oc1nc(Cl)ncc1F	> 35 µM (inactive)
Cc1ccc(S(=O)(=O)c2nnn3c2nc(Nc2cccc(C)c2)c2ccccc23)cc1	> 35 µM (inactive)
Cc1ccc(C(=O)/C=C/C(=O)c2ccc(C)cc2)cc1	> 35 µM (inactive)
C=CC(=O)Nc1ccc(CN2C(=O)N(c3c(Cl)c(OC)cc(OC)c3Cl)Cc3cnc(NCCCCN(CC)CC)nc32)cc1	> 35 µM (inactive)
COc1ccc(C2CC(c3c(O)cc(C)oc3=O)=NCCS2)c(OC)c1 (stereo not given)	> 35 µM (inactive)
COc1cc(/C=C(/C#N)c2nc3ccccc3[nH]2)ccc1OCC(=O)Nc1ccccc1C	3.01 µM
CCn1c(SCC(=O)c2ccccc2)nnc1-c1cc2cc(Br)ccc2o1	> 35 µM (inactive)
COc1cc2ncnc(NCc3ccc(F)cc3)c2cc1OC	> 35 µM (inactive)
Cc1ccc(C(=O)/C=C\C(=O)c2ccc(C)cc2)cc1	> 35 µM (inactive)
Cc1ccc(C(=O)COC(=O)c2ccc3c(c2)C(=O)N(c2cccc4ncccc24)C3=O)cc1	24.3 µM
COc1ccccc1C(=O)Nc1ccnn1C1CCN(Cc2cn(C)c3ccccc23)CC1	> 35 µM (inactive)
CCc1ccc(NC(=O)c2nc(S(=O)(=O)Cc3ccccc3)ncc2Cl)cc1	> 35 µM (inactive)
O=C(Nc1ccc2oc(-c3ccccc3)nc2c1)c1ccccc1F	> 35 µM (inactive)
Cc1nn(-c2ccccc2)c(C)c1/C=N/NC(=O)CSc1nc2ccccc2c(=O)n1-c1ccc(Br)cc1	> 35 µM (inactive)

Structure (SMILES)	AC50
CC(=O)Nc1ncnc2c1c(-c1ccc(Cl)cc1)nn2C(C)(C)C	> 35 µM (inactive)
CCc1nnc(NC(=O)CSc2nc(-c3ccccc3)cc(-c3ccc(F)cc3)c2C#N)s1	> 35 µM (inactive)
CCc1nn(-c2cc(Oc3cccc4ccccc34)nc(-c3ccccc3)n2)c(N)c1C#N	> 35 µM (inactive)
CCS(=O)(=O)c1ncc(Cl)c(C(=O)Nc2ccccc2OC)n1	> 35 µM (inactive)
Cc1ccc(NC(=O)CSc2nc3nc(C)c(Br)cc3[nH]2)cc1F	> 35 µM (inactive)
COc1ccc(NC(=S)NC(NC(=O)/C=C/c2ccccc2)C(Cl)(Cl)Cl)cc1 (stereo not given)	> 35 µM (inactive)
COc1cc(C(=O)Nc2cc3c(cc2N2CCCCC2)n(C)c(=O)n3C)cc(OC)c1OC	> 35 µM (inactive)
CC1(C)C[C@H](O)[C@]2(CO)[C@H](O)C[C@]3(C)C(=CCC4[C@@]5(C)CC[C@H](O)C(C)(C)C5CC[C@]43C)[C@@H]2C1 (stereo not given in full)	> 35 µM (inactive)
COc1ccc(-c2c(C#N)c(N)nc(Sc3ccc(Cl)cc3)c2C#N)cc1	> 35 µM (inactive)
O=C(COc1ccccc1[N+](=O)[O-])Nc1ccc(NC(=O)c2cc3ccccc3o2)cc1	9.07 µM
N#Cc1cccnc1N1CCN(C(=O)c2cccc3c2C(=O)c2ccc(-c4ccc(Cl)c(C(F)(F)F)c4)cc2S3(=O)=O)CC1	> 35 µM (inactive)
COc1cc(CN2CCN(c3cc(C)ccc3C)CC2)ccc1O	> 35 µM (inactive)
CC1=NNC(=O)/C1=C\c1cn(-c2ccccc2)nc1-c1ccccc1	> 35 µM (inactive)
CC(C)CCN(C(=O)Cc1ccc(Cl)c(Cl)c1)c1c(N)n(Cc2ccccc2)c(=O)[nH]c1=O	24.3 µM
COc1ccc(C=C2C=C(C(C)(C)C)C(=O)C(C(C)(C)C)=C2)cc1OC	5.9 µM
O=C(N=Nc1c(O)[nH]c2ccc([N+](=O)[O-])cc12)c1cc(-c2ccccc2Cl)nc2ccccc12	> 35 µM (inactive)
COc1ccc(S(=O)(=O)N2CC(O)CC2C(=O)OCC(=O)Nc2ccc(Cl)cn2)cc1 (stereo not given)	> 35 µM (inactive)
Cc1ccc(N(Cc2cc(=O)[nH]c3ccccc23)C(=O)CCl)cc1	> 35 µM (inactive)
Cc1ccc(CS(=O)(=O)c2ncc(Cl)c(C(=O)Nc3nnc(C(C)C)s3)n2)cc1	> 35 µM (inactive)
CCC1CCCCN1S(=O)(=O)c1ccc(NC(=O)c2nc(S(C)(=O)=O)ncc2Cl)cc1 (stereo not given)	> 35 µM (inactive)
CC(C)(C)C1CCc2onc(C(=O)Nc3cccc(O)c3)c2C1 (stereo not given)	> 35 µM (inactive)
CC(C)c1ccc2[nH]c(O)c(N=NC(=O)c3cccc(S(=O)(=O)Nc4ccc(Cl)cc4)c3)c2c1	> 35 µM (inactive)

Structure (SMILES)	AC50
CCc1nnc(NC(=O)c2nc(S(=O)(=O)Cc3ccccc3)ncc2Cl)s1	> 35 µM (inactive)
Oc1ccc(/C=N/N2CCN(C3c4ccccc4-c4ccccc43)CC2)cc1O	> 35 µM (inactive)
COc1ccc(NC(=O)CSc2nc3ccc(Nc4nc(N5CCOCC5)nc(N5CCOCC5)n4)cc3s2)cc1	> 35 µM (inactive)
COc1ccc(N(C(=O)CCl)C(C(=O)NCCc2ccccc2)c2cccs2)cc1Cl (stereo not given)	> 35 µM (inactive)
Cc1cc(NC(=O)CSc2nc3cc(Cl)ccc3c(=O)n2Cc2ccco2)no1	> 35 µM (inactive)
O=C(Oc1cccc(/C=N/Nc2nc(Nc3ccccc3)nc(N3CCOCC3)n2)c1)c1ccco1	> 35 µM (inactive)
COc1ccccc1CCNC(C)CCc1ccc(O)cc1 (stereo not given)	> 35 µM (inactive)
O=C(Cn1c(C(F)(F)F)nc2ccccc21)N=Nc1c(O)[nH]c2ccc(Br)cc12	32.3 µM
Cc1ccc(C#N)c(SCC(=O)Nc2nccs2)n1	> 35 µM (inactive)
CC(=O)OC(C)(C)/C=C/C(=O)[C@](C)(O)C1[C@H](O)C[C@@]2(C)C3CC=C4C(C[C@H](O)C(=O)C4(C)C)[C@]3(C)C(=O)C[C@]12C (stereo not given in full)	> 35 µM (inactive)
CC(=O)Nc1sc(N/N=C\c2cccc(Cl)c2)nc1-c1cccs1	> 35 µM (inactive)
N#CC(C#N)=C1C=CC=CN1/C(=C\c1ccccc1Cl)C(=O)c1ccccc1	27.9 µM
COC(=O)c1ccc2c(c1)C(C)(C)C(/C=C/c1ccccc1O)=[N+]2C	8.58 µM
Cc1c(C=O)c(C=O)c(C)n1Cc1ccccc1	> 35 µM (inactive)
CCc1ccccc1NC(=O)C(CC)Sc1nc2cc3c(cc2c(=O)n1Cc1ccco1)OCO3 (stereo not given)	> 35 µM (inactive)
N#C/C(=C\c1ccc(OCc2ccccc2)cc1)C(=O)Nc1nc2c(s1)CCN(Cc1ccccc1)C2	> 35 µM (inactive)
O=C(Nc1ccc([N+](=O)[O-])cc1)c1nc[nH]c1C(=O)NC1CCCCC1	> 35 µM (inactive)
O=C(NC[C@H]1CCCO1)c1cccc2c1C(=O)c1ccc(-c3ccc(F)cc3OCc3ccccc3)cc1S2(=O)=O	> 35 µM (inactive)
C=C1/C=C(\C)[C@](C)(O)C[C@H](O)CC(=O)[C@H](O)[C@@H](O)[C@H](C)C[C@H](C)OC(=O)/C(C)=C/CC/C=C/[C@@H]2O[C@H]2C[C@H](C)C1	> 35 µM (inactive)
